Assay [1] concerns A549. Kind of assay: Antiproliferative activity against human A549 cells after 48 hrs by MTT assay. It is filed as functional, cell-based. The note with it: A549, 48 h. Summed up: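 A549 seeded at 5-7 × 10³ cells per well and incubated overnight at 37 °C, 5% CO₂. Medium then replaced with fresh medium holding graded compound concentrations or equal DMSO, 48 h. MTT (5 mg mL^-1 solution) added for 4 h, formazan dissolved in DMSO, absorbance read at 490 nm; IC₅₀ derived.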

Assay [2] concerns K562. Kind of assay: Antiproliferative activity against human K562 cells after 48 hrs by MTT assay. The assay is classed as functional, cell-based. The note with it: K562, 48 h. The procedure, abridged:
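K562 at 7×10⁵ cells mL^-1 seeded and held 12 h at 37 °C, 5% CO₂. Compound added in triplicate per concentration for 48 h. MTT (5 mg mL^-1 solution) added for 4 h at 37 °C, formazan dissolved in DMSO, absorbance read at 490 nm; IC₅₀ derived.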

Assay [3] has as its target Epidermal growth factor receptor (Homo sapiens) (UniProt P00533). Kind of assay: Inhibition of EGFR (unknown origin) at 10 uM after 15 mins by luminescence assay relative to control. The procedure, abridged: (§1)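 Contract HTRF-format assay: enzyme, substrate, ATP and compound mixed in 50 mM HEPES/NaOH pH 7.0, 0.02% NaN₃, 0.01% BSA, 0.1 mM orthovanadate, 5 mM MgCl₂, 1 mM DTT. Incubated 15 min at room temperature with compound in 2.5% DMSO. Streptavidin-XL665 and TK antibody europium cryptate added in KF/EDTA buffer; signal read on EnVision; % inhibition computed.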

Assay [4] shares this target. Put plainly: Inhibition of EGFR (unknown origin) at 1 uM after 15 mins by luminescence assay relative to control. The procedure, abridged:
as §1

Assay [5] relates to A549. Put plainly: Antiinvasive activity in human A549 cells at 1 uM preincubated for 6 hrs followed by cell seeding on the inserts to reach confluence for 12 hrs measured after 24 hrs by trypan blue staining-based bright-field light microscopic analysis relative to control. The assay is classed as functional. The procedure, abridged:
(§2)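 A549 cells pretreated with compound for 6 h, seeded on fibronectin-coated 8 µm pore invasion inserts to reach confluence over 12 h, then cultured another 24 h with drug. Cells fixed in 4% formaldehyde, non-invading cells swabbed off, invaders stained with 0.08% trypan blue for 15 min. Five random bright-field views counted; mean ± SEM of five experiments versus control.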

For assay [6], the system named is K562. Kind of assay: Induction of apoptosis in human K562 cells assessed as necrotic cells at 0.01 uM after 48 hrs by Annexin V-FITC/propidium iodide based flow cytometric analysis (reference value: 0.22%). The assay is classed as functional.
For assay [7], the target named is Proto-oncogene tyrosine-protein kinase Src (Homo sapiens) (UniProt P12931). Kind of assay: Inhibition of SRC phosphorylation in human A549 cells after 48 hrs by Western blot analysis. The assay is classed as cell-based. Summed up:
(§3)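 Cells exposed to 0, 0.1, 0.5 and 2.5 µM for 48 h, then lysed and protein quantified. Equal protein loads run on 10% SDS-PAGE, transferred to PVDF and probed for EGFR, p-EGFR, Src and p-Src with HRP secondaries and luminescence detection. Band density expressed as percentage of β-actin.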

The test system of assay [8] is Calf thymus DNA. Kind of assay: Binding affinity to calf thymus DNA by fluorescence titration method. It is filed as nucleic-acid assay. Particulars: Bos taurus.
The subject of assay [9] is K562. Kind of assay: Induction of apoptosis in human K562 cells assessed as late apoptotic cells at 1 uM after 48 hrs by Annexin V-FITC/propidium iodide based flow cytometric analysis (reference value: 2.49%). The assay is classed as functional.
In assay [10] the test system is A549. Kind of assay: Antiinvasive activity in human A549 cells at 0.1 uM preincubated for 6 hrs followed by cell seeding on the inserts to reach confluence for 12 hrs measured after 24 hrs by trypan blue staining-based bright-field light microscopic analysis relative to control. The assay is classed as functional. Summed up:
as §2

Assay [11] deals with A549. Kind of assay: Downregulation of EGFR protein expression in human A549 cells after 48 hrs by Western blot analysis. It is filed as functional, cell-based. Summed up:
as §3

Assay [12] deals with K562. Kind of assay: Induction of apoptosis in human K562 cells assessed as late apoptotic cells at 0.01 uM after 48 hrs by Annexin V-FITC/propidium iodide based flow cytometric analysis (reference value: 2.49%). It is filed as functional.
Assay [13] deals with K562. Put plainly: Induction of apoptosis in human K562 cells assessed as late apoptotic cells at 0.1 uM after 48 hrs by Annexin V-FITC/propidium iodide based flow cytometric analysis (reference value: 2.49%). It is filed as functional.
Assay [14] relates to K562. Put plainly: Induction of apoptosis in human K562 cells assessed as early apoptotic cells at 0.1 uM after 48 hrs by Annexin V-FITC/propidium iodide based flow cytometric analysis (reference value: 4.68%). The assay is classed as functional.
The test system of assay [15] is Calf thymus DNA. Put plainly: Binding affinity to calf thymus DNA by UV-visible absorption spectral analysis. It is filed as nucleic-acid assay. Particulars: Bos taurus.
Assay [16] deals with Epidermal growth factor receptor (Homo sapiens) (UniProt P00533). Kind of assay: Inhibition of EGFR phosphorylation in human A549 cells after 48 hrs by Western blot analysis. The assay is classed as cell-based. Summed up:
as §3

The subject of assay [17] is K562. Kind of assay: Induction of apoptosis in human K562 cells after 48 hrs by Annexin V-FITC/propidium iodide based flow cytometric analysis. The assay is classed as functional, cell-based.
Assay [18] concerns the target Epidermal growth factor receptor (Homo sapiens) (UniProt P00533). Kind of assay: Inhibition of EGFR phosphorylation in human A549 cells by measuring EGFR phosphorylated protein level up to 2.5 uM after 48 hrs by Western blot analysis (reference value: 50.21%). It is filed as cell-based. The arrangement: scale not given: the % may be the effect or the level left. The procedure, abridged: as §3

In assay [19] the target is Proto-oncogene tyrosine-protein kinase Src (Homo sapiens) (UniProt P12931). Put plainly: Inhibition of SRC (unknown origin) at 1 uM after 15 mins by luminescence assay relative to control. The procedure, abridged: as §1
Assay [20] has as its system K562. Put plainly: Induction of apoptosis in human K562 cells assessed as necrotic cells at 1 uM after 48 hrs by Annexin V-FITC/propidium iodide based flow cytometric analysis (reference value: 0.22%). It is filed as functional.
Assay [21] deals with K562. Put plainly: Induction of apoptosis in human K562 cells assessed as early apoptotic cells at 0.01 uM after 48 hrs by Annexin V-FITC/propidium iodide based flow cytometric analysis (reference value: 4.68%). The assay is classed as functional.
Assay [22] deals with A549. Kind of assay: Downregulation of EGFR protein expression in human A549 cells by measuring EGFR level up to 2.5 uM after 48 hrs by Western blot analysis (reference value: 48.02%). The assay is classed as functional. Summed up:
as §3

In assay [23] the test system is K562. Kind of assay: Induction of apoptosis in human K562 cells assessed as necrotic cells at 0.1 uM after 48 hrs by Annexin V-FITC/propidium iodide based flow cytometric analysis (reference value: 0.22%). The assay is classed as functional.
Assay [24] deals with A549. Put plainly: Downregulation of SRC protein expression in human A549 cells after 48 hrs by Western blot analysis. The assay is classed as functional, cell-based. Summed up:
as §3

Assay [25] concerns K562. Put plainly: Induction of apoptosis in human K562 cells assessed as early apoptotic cells at 1 uM after 48 hrs by Annexin V-FITC/propidium iodide based flow cytometric analysis (reference value: 4.68%). The assay is classed as functional.

SMILES strings stand for the structures. pIC50: −log10 of the molar value.

Chain of Epidermal growth factor receptor (Homo sapiens) (P00533 whole entry): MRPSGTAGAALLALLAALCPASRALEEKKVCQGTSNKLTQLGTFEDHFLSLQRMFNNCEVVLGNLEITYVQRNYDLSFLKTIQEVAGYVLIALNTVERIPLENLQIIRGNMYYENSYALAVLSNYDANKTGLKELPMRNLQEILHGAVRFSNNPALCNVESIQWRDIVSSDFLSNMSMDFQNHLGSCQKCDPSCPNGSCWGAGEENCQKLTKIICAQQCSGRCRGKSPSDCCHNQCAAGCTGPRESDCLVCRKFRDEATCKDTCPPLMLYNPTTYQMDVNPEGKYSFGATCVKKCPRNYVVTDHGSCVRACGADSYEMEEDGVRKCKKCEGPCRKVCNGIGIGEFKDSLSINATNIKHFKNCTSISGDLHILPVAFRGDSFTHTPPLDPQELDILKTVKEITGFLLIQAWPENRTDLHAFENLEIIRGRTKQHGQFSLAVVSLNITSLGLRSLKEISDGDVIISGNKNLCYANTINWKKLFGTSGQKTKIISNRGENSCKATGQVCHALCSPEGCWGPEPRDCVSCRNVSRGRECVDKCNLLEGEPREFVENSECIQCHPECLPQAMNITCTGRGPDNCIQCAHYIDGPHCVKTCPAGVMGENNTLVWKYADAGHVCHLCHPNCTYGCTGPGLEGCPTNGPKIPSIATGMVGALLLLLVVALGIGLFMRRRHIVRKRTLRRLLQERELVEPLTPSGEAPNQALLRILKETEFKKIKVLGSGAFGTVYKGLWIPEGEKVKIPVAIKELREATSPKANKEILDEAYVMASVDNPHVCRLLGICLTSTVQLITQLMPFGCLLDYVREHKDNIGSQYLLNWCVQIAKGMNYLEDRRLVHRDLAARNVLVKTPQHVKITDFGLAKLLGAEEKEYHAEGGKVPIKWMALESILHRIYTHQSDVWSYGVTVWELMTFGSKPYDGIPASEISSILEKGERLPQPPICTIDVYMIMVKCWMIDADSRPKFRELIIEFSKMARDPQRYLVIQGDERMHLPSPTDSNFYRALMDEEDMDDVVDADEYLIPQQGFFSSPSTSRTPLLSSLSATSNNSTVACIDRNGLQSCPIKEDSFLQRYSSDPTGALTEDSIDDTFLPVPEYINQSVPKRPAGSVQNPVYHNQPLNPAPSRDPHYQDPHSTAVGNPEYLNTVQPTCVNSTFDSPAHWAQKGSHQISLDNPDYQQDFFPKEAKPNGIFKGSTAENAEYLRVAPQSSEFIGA
Chain of Proto-oncogene tyrosine-protein kinase Src (Homo sapiens) (P12931 2-536 limits assumed): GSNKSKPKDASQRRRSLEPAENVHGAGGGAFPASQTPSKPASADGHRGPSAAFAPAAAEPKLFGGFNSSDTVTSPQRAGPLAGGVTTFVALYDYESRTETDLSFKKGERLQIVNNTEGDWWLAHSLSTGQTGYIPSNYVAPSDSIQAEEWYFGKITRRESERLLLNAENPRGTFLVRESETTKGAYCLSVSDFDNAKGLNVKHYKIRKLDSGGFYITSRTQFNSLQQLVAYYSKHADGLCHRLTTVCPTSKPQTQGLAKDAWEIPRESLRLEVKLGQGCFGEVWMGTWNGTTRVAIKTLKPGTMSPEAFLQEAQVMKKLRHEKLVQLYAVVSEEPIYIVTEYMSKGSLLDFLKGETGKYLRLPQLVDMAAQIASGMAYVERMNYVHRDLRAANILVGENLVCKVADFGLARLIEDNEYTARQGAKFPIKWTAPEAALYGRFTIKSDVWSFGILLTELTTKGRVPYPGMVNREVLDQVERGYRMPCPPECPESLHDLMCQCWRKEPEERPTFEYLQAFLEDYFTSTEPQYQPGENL

As for `Cc1cccc(C(=O)Nc2cccc(Nc3ncnc4c3Cc3ccccc3N4)c2)c1`, the pIC50 in the assay with A549 [1] was < 4.60; in the assay on K562 [2] it was 5.31. The same compound showed an inhibition in assay [3] of 53%.

On to `O=C(Nc1cccc(Nc2ncnc3c2Cc2ccccc2N3)c1)c1cccc(Cl)c1`, for which the values for the pIC50 in the assay with A549 [1] and with K562 [2] were 4.91 and 5.92, respectively. In assay [3], this compound displayed an inhibition of 30.2%.

For the compound `Cc1cccc(NC(=O)Nc2ccc(Nc3ncnc4c3Cc3ccccc3N4)cc2)c1`, the negative logarithm of the IC50 (pIC50) was < 4.60 in the assay with A549 [1] and 5.16 in the assay with K562 [2]. The inhibition in assay [3] is 65.4%.

`O=C(Nc1cccc(Nc2ncnc3c2Cc2ccccc2N3)c1)c1cccc(F)c1`: the results for the pIC50 in the assay on A549 [1] and with K562 [2] were 5.04 and 6.14, respectively. In assay [3], this compound came in with an inhibition of 24.5%.

Consider `COc1cccc(C(=O)Nc2ccc(Nc3ncnc4c3Cc3ccccc3N4)cc2)c1`, for which the values for the pIC50 in the assay on A549 [1] and in the assay on K562 [2] were 4.85 and 5.67, respectively. In addition, the inhibition in assay [3] came to 35.4%.

On to `O=C(Nc1ccc(Nc2ncnc3c2Cc2ccccc2N3)cc1)c1cccc(C(F)(F)F)c1`, for which the inhibition in [4] came to 52.4%; in assay [3] it was 95.4%. Moreover, the figures for the negative-log IC50 (pIC50) in the assay with A549 [1] and with K562 [2] were 4.91 and 5.88, respectively.

Turning to `O=C(Nc1ccc(Nc2ncnc3c2Cc2ccccc2N3)cc1)c1cccc(Cl)c1`, the values for the pIC50 in the assay with A549 [1] and in the assay on K562 [2] were 4.68 and 6.39, respectively. The compound also yielded an inhibition in [3] of 30.9%.

In turn, `Cc1ccc(NC(=O)c2ccc(CN3CCN(C)CC3)cc2)cc1Nc1nccc(-c2cccnc2)n1` [IMATINIB] showed a negative-log IC50 (pIC50) in the assay on A549 [1] of 5.34.

`O=C(Nc1ccc(Nc2ncnc3c2Cc2ccccc2N3)cc1)c1cccc(F)c1` had an inhibition at 1 µM in the assay with A549 [5] of 82.8%. The Activity with K562 [6] was 0.17%; in the assay on K562 [9] it was 45.15%; with A549 [11] it was “Dose-dependent effect”; with K562 [12], 3.06%; with K562 [13], 27.11%; in the assay on K562 [14], 18.82%. In addition, the Activity result with K562 [17] was “Dose-dependent effect”; in [18], 3.11%; in the assay with K562 [20], 0.77%; with K562 [21], 11.14%; with A549 [22], 3.03%; in the assay with K562 [23], 1.06%. The results for the Activity entry in the assay on A549 [24] and in the assay with K562 [25] were “Dose-dependent effect” and 4.19%, respectively. The inhibition result was “Dose-dependent effect” in [7], “Dose-dependent effect” in [16], 72.1% in assay [19] and 33.1 to 33.5% in assay [3]. Also, the K with Calf thymus DNA [8] stood at 973 M⁻¹. In the assay with A549 [10], the inhibition at 0.1 µM was 52.5%. For the same compound, the negative-log IC50 (pIC50) is 6.60 with A549 [1] and 6.66 in the assay with K562 [2]. The Kb with Calf thymus DNA [15] is 4.16 ×10³ /M.

In the case of `Cc1cccc(C(=O)Nc2ccc(Nc3ncnc4c3Cc3ccccc3N4)cc2)c1`, the pIC50 with A549 [1] was 4.61; with K562 [2], 5.44. This compound returned an inhibition in assay [3] of 51.1%.

Take `O=C(Nc1cccc(Nc2ncnc3c2Cc2ccccc2N3)c1)c1cccc(C(F)(F)F)c1`: the pIC50 in the assay on A549 [1] was 5.02; in the assay on K562 [2], 5.72. Also, the inhibition in assay [3] stood at 16.3%.

Regarding `O=C(Nc1cccc(Nc2ncnc3c2Cc2ccccc2N3)c1)c1ccccc1`, the figures for the pIC50 in the assay on A549 [1] and in the assay on K562 [2] were 4.74 and 5.51, respectively. This compound also displayed an inhibition in [3] of 30.7%.

On to `O=C(Nc1ccc(Nc2ncnc3c2Cc2ccccc2N3)cc1)Nc1cccc(Cl)c1`, for which the negative-log IC50 (pIC50) was 4.75 in the assay with A549 [1] and 5.51 with K562 [2]. For the same compound, the inhibition in [3] came to 42.1%.

In the case of `COc1cccc(NC(=O)Nc2ccc(Nc3ncnc4c3Cc3ccccc3N4)cc2)c1`, the pIC50 was 4.87 in the assay on A549 [1] and 5.44 with K562 [2]. In assay [3], this compound showed an inhibition of 24.9%.

With `O=C(Nc1ccc(Nc2ncnc3c2Cc2ccccc2N3)cc1)c1ccccc1`, the results for the pIC50 in the assay on A549 [1] and in the assay on K562 [2] were 4.84 and 5.60, respectively. Besides, the inhibition in assay [3] worked out at 12.6%.

The compound `COc1ccc2c(Nc3ccc(NC(=O)Nc4ccccc4)cc3)c3ccccc3nc2c1` had a pIC50 with A549 [1] of 5.04. Besides, the inhibition in assay [3] was determined as 21.4%.

As for `COc1cccc(C(=O)Nc2cccc(Nc3ncnc4c3Cc3ccccc3N4)c2)c1`, the pIC50 in the assay with A549 [1] was 4.87; in the assay on K562 [2], 5.51. The compound further showed an inhibition in assay [3] of 31.9%.

For `O=C(Nc1ccccc1)Nc1ccc(Nc2ncnc3c2Cc2ccccc2N3)cc1`, the negative-log IC50 (pIC50) with A549 [1] is 4.74; with K562 [2] it was 5.29. The inhibition in [3] amounted to 32%.

In the case of `O=C(Nc1ccc(Nc2ncnc3c2Cc2ccccc2N3)cc1)Nc1cccc(F)c1`, the pIC50 is 5.17 in the assay with A549 [1] and 5.50 with K562 [2]. Also, the inhibition in assay [3] amounted to 55.4%.

On to `O=C(Nc1ccc(Nc2ncnc3c2Cc2ccccc2N3)cc1)Nc1cccc(C(F)(F)F)c1`, for which the results for the pIC50 with A549 [1] and in the assay with K562 [2] were 5.03 and 5.47, respectively. This compound registered an inhibition in [3] of 35.4%.

(Values after ChEMBL document CHEMBL4138102, “Design, synthesis and evaluation of azaacridine derivatives as dual-target EGFR and Src kinase inhibitors for antitumor treatment” (Eur J Med Chem, 2017).)
